Screens as filed in PubChem.
This is a sample that favours compounds with a hit; in the whole collection about 0.77% have one here.
bIAP inh – intestinal alkaline phosphatase (bovine) inhibition; inhibition, % at 20 µM; 190,000 tested, under 10 active; AID 1019; purified bovine IAP, CDP-star luminescence, 30 min;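 active = over 50% inhibition of intestinal alkaline phosphatase at 20 µM in the single-dose screen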
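System: Purified bovine intestinal alkaline phosphatase (IAP) enzyme | Input: IAP diluted 1/65,000,000 in the well | Also added: CDP-star chemiluminescent phosphatase substrate, 30 µM final | Dosing: 20 µM single dose | Times: Enzyme reaction for 30 min at room temperature | Detection: Luminescence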
hIAP block – human IAP inhibition | P09923 | purified IAP, CDP-Star luminescence, 30 min | inhibition, % at 10 µM | 330,000 tested, 0.12% active;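 active = inhibition reaching a set limit with compound at 10 µM in the primary screen, cut at about 35% in these data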
Target sequence (P09923 whole entry, looked up): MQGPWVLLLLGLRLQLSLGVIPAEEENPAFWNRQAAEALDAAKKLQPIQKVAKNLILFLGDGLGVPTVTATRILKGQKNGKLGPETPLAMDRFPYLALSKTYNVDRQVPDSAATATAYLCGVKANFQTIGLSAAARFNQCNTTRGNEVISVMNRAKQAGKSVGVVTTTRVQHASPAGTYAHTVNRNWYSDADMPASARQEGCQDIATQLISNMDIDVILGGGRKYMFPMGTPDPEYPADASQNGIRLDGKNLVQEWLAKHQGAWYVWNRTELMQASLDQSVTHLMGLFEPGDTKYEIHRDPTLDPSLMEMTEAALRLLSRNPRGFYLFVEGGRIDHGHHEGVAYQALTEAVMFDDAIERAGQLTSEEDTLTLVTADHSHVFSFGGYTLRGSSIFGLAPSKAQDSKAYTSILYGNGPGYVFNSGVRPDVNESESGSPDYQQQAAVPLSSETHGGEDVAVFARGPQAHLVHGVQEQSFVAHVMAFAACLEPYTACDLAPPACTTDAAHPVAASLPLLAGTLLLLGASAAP
mIAP inh – blocks mouse intestinal alkaline phosphatase; AID 2806; inhibition, % at 10 µM; 330,000 tested, 0.2% active; purified mouse IAP, CDP-Star luminescence, 30 min;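 active = inhibition of at least 40% at 10 µM in the primary screen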
mIAP act – increases mouse intestinal alkaline phosphatase activity; 330,000 tested, 0.24% active; activation factor at 10 µM; muIAP, CDP-Star luminescence, 30 min; stronger effect = higher value; 1 = vehicle-only enzyme signal, 0 = enzyme-free wells; AID 2805;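 active = activation factor of at least 2 at 20 µM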
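Assay system: mouse IAP enzyme; Reagent: CDP-Star chemiluminescent phosphatase substrate; Compound: DMSO-dissolved test compounds; Incubation: 30 min, room temperature; Technique: luminescence from enzymatic CDP-Star hydrolysis; Controls: DMSO-only wells and no-enzyme negative control.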
bIAP act – intestinal alkaline phosphatase (bovine) activation | purified bovine IAP, CDP-star luminescence, 30 min; stronger effect = higher value; fold of DMSO-control signal, blank-subtracted | activation factor at 20 µM | 200,000 tested, 0.17% active;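 active = activation factor of 2 or more at 20 µM, a signal rise over negative controls twice the positive control's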
hIAP act – human IAP activation; P09923; purified human IAP, CDP-Star luminescence, 30 min; stronger effect = higher value; 1 = vehicle-only enzyme, 0 = enzyme-free background; activation factor at 10 µM; 330,000 tested, 0.16% active; AID 2524;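 active = activation factor of the enzyme at least 2-fold when tested at 20 µM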
hIAP act conf – human IAP activation confirmation | shares compounds with hIAP act | purified IAP, CDP-Star luminescence, 30 min; stronger effect = lower value | 880 tested, 10% active | AID 434926 | activation (%Activity, negative = activation), % at 8.3 µM;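 active = at least twofold enzyme activation in any of six single-dose repeats, which the averaged readout prints as negative percent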
Numbers stand for hits; – = inactive; · = no result shown; + = active, no number.

SMILES	bIAP inh	hIAP block	mIAP inh	mIAP act	bIAP act	hIAP act	hIAP act conf
CC(C)(C)OC(=O)NCCCC[C@H](NC(=O)c1[nH]cnc1C(=O)Nc1ccc(CNC(=O)OC(C)(C)C)cc1)C(=O)OC(C)(C)C	·	–	–	–	·	2.72	–
COc1ccc(CN2CCC(n3nccc3NC(=O)CCc3ccccc3)CC2)c(C)c1C	·	–	–	2.05	·	2.31	–
c1ccc(-n2ncc3c2ncn2cnnc32)cc1	·	82	–	–	–	–	–
CCC(OC(=O)C1=Cc2ccccc2OC1)C(=O)NC1CCCC1 (stereo unspecified)	–	66.1	–	–	–	–	-52.5
Cc1cccc(Cn2c(-c3ccc[nH]c3=O)nc3ccccc32)c1	·	–	–	–	·	–	·
O=C(NCCOc1ccc2ccccc2c1)c1cncc(Br)c1	·	–	–	–	·	–	·
Cc1ccc(SCCNC(=S)Nc2cc(C)ccc2C)cc1	·	–	–	–	–	–	·
CCn1cnc2sc(C(=O)O)c(C)c2c1=O	–	–	–	–	–	3.9	–
CC(NC(=O)CSc1ncccn1)c1ccccc1 (stereo unspecified)	–	66.7	–	–	–	–	–
COc1cc(OC)cc(C(=O)NC2CCN(Cc3nnnn3Cc3ccc(F)cc3)CC2)c1	–	–	–	–	–	–	·
CC(C)C(=O)NC(=S)Nc1ccccc1C(=O)Nc1ccccc1	–	–	–	–	–	2.65	-107.6
Cc1ccc2oc(C(=O)Nc3nnc(C)s3)c(C)c2c1	–	–	–	–	–	–	·
CN(C)c1ccc(N=Nc2ccccc2C(=O)OCC(=O)NC2CCCC2)cc1	–	39.5	–	–	–	–	–
Cc1cc(N(C)/N=C/c2ccccc2O)nc(-c2ccccc2O)n1	–	–	–	–	–	2.3	–
Cc1ccc(C(=O)c2cn[nH]c2-c2cc(Cl)ccc2O)cc1	–	–	–	–	–	–	·
O=C(Nc1ccccc1)c1ccc(S(=O)(=O)Nc2cccc(O)c2)cc1	·	40.0	–	–	·	–	–
COc1ccc(CC2CC(=O)N(c3ccc(C)cc3)C2=O)cc1 (stereo unspecified)	·	–	–	–	·	2.06	–
CN(C)/C=C1\C(=O)N(C)N=C1C(F)(F)F	–	–	–	–	–	–	·
COc1cccc(NC(=O)CN(C)C(=O)c2ccc(-c3ccccc3Cl)o2)c1	·	–	–	–	·	–	·
CN(CCCS(=O)(=O)[O-])c1ccc(/C=C/c2ccc3ccccc3[n+]2C)cc1	·	–	–	–	·	–	·
CC1(C)Cc2c(sc3[nH]c(=S)n(Cc4ccco4)c(=O)c23)CO1	–	–	–	–	–	–	·
NC(=O)c1ccc(NC(=O)C2CCCC2)cc1	·	–	–	–	·	2.58	-40.2
O=C1CC2CCCN2C=C1I (stereo unspecified)	·	–	–	–	·	–	·
CC(Oc1ccc(F)cc1F)C(=O)NNC(=S)NCC1CCCO1 (stereo unspecified)	·	–	–	–	·	2.2	–
COc1cccc(CN2CCC(n3nccc3NC(=O)CCCc3ccccc3)CC2)c1O	·	–	–	–	·	–	·
SMILES	bIAP inh	hIAP block	mIAP inh	mIAP act	bIAP act	hIAP act	hIAP act conf
COc1ccc(NC(=O)CCN2CCN(S(=O)(=O)c3cc(Cl)ccc3OC)CC2)cc1	–	36.2	–	–	–	–	–
COc1ccc(NC(=O)N/C=C/c2ccc(Cl)cc2)cc1	–	–	–	–	–	–	·
COc1cc(/C=C2\Oc3cc(O)ccc3C2=O)ccc1O	·	45.5	–	–	·	–	–
COc1cccc(/C=N/NC(=O)N/N=C/c2cccc(OC)c2O)c1O	·	–	–	–	·	2.5	–
COC(=O)c1ccc(C(=O)OC)c(NC(=O)Nc2ccc3c(c2)OCO3)c1	–	–	–	–	–	2.2	+
COc1cccc(NC(=O)CN(C)S(=O)(=O)c2ccc3c(c2)CCC(=O)N3)c1	·	–	–	–	·	–	·
CCN(CC(=O)Nc1cccc(F)c1)Cc1nc2ccccc2c(=O)[nH]1	–	–	–	–	–	–	·
COC(=O)c1nnn(-c2nonc2N)c1CSc1nc2ccccc2o1	–	–	–	–	–	3.27	–
Cc1cccc(N2CC(C)Cn3c2nc2c3c(=O)[nH]c(=O)n2C)c1 (stereo unspecified)	·	–	–	–	·	–	·
CCOc1ccc(CC(=O)NNC(=S)NC2CCCCC2)cc1OCC	–	–	–	–	–	2.1	-79.5
COc1ccccc1CNC(=O)CN(c1ccc(C)cc1)S(=O)(=O)c1c(C)noc1C	·	38.0	–	–	·	–	–
CCOc1ccc(CN2CCC(n3nccc3NC(=O)CCCc3ccccc3)CC2)cc1	·	–	–	2.21	·	3.17	–
Cc1cc(C(=O)Nc2ccccc2Cl)c2ccccc2n1	·	38.1	–	–	·	–	–
O=C(CSc1ncn[nH]1)NCCc1ccccc1	–	–	–	–	–	2.65	-112.9
O=C(O)COn1c(-c2ccc(Cl)cc2)nc2ccc(Cl)cc21	–	–	–	–	–	2.2	–
CCOC(=O)c1cnc(-n2nc(C)cc2C)nc1NNc1nc(-c2ccccc2)cc(-c2ccccc2)n1	–	–	–	–	–	–	·
O=C(NCc1ccc2c(c1)OCO2)c1cc(-c2ccccc2)c(N2CCOCC2)s1	·	–	–	–	·	–	·
CCSc1nnc(NC(=O)c2ccccc2C)s1	–	–	–	–	–	–	·
CCOC(=O)C1=C(C)N=c2s/c(=C\c3ccc(O)c([N+](=O)[O-])c3)c(=O)n2C1c1ccccc1OC (stereo unspecified)	·	–	–	–	·	–	·
Cc1cccc(NS(=O)(=O)c2ccc(C)c(C(=O)NCc3ccccn3)c2)c1	·	–	–	–	·	–	·
O=C(CNc1cccc2ccccc12)N/N=C/c1ccc(C(=O)O)cc1	–	–	–	–	–	–	·
COc1ccccc1CNC(=O)Cn1nc(C)c([N+](=O)[O-])c1C	·	37	–	–	·	–	–
CCOC(=O)C1(CCOc2ccccc2)CCN(Cc2cccc(OC)c2O)CC1	·	–	–	–	·	–	·
COc1cc(CN2CCC(n3nccc3NC(=O)CCCc3ccccc3)CC2)ccc1F	·	–	–	–	·	2.01	–
COc1ccc(C(=O)CNc2cccc(F)c2)cc1	·	–	–	–	·	–	·
C[C@@H](C(=O)Nc1ccc(SC(F)F)cc1)N1C(=O)C2CCCCC2C1=O (stereo partly specified)	·	–	–	–	·	–	·
CCOc1ccccc1CN1CCC(n2nccc2NC(=O)CCCc2ccccc2)CC1	·	–	–	–	·	3.25	–
CCc1ccc(N/C(N)=N/c2nc(CSc3ncccn3)cc(=O)[nH]2)cc1	–	–	–	–	–	2.03	–
Cc1ccc(S(=O)(=O)Nc2cc(C)cn(Cc3ccc(F)cc3)c2=O)cc1	·	–	–	–	·	–	·
